From PubChem
Compounds with a hit are over-represented: about 2.7% of the library has one in this group of screens.
SIRT5 inh – sirtuin-5 (human) deacylase inhibition; hit rate 1.1% among 330,000; Purified SirT5, succinyl-peptide AMC, trypsin-coupled fluorescence; inhibition, % at 15 µM; in the data active = inhibition above about 15%
S100A4 MyoIIA – blocks human S100A4 binding to myosin IIA peptide; S100A4/TAMRA-MyoIIA peptide fluorescence polarization; inhibition, % at 10.7 µM; P26447; hit rate 0.14% among 360,000; AID 652163;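 active = mean inhibition of at least 70% across replicates, with every replicate also reaching that level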
Target sequence (P26447 whole entry, looked up): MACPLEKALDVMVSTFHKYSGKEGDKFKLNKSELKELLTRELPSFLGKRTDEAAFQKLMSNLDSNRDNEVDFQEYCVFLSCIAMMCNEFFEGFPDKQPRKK
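assay system = human S100A4 monomer with TAMRA-labelled myosin IIA peptide | also added = labelled myosin peptide probe, 5 nM | incubation = 5 min between mix addition and reading | control set = DMSO and TFP controls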
MLL AF4-AF9 inh – blocks AF4 peptide binding to human AF9. AlphaScreen, biotin-AF4 peptide binding to FLAG-AF9. inhibition, % at 10 µM. hit rate 0.47% among 350,000;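 active = every replicate reaching a set inhibition limit, whatever the replicate mean, cut at about 25% in these data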;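 note: 0% = plate neutral control median and 100% = total signal loss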
Target sequence (P42568 whole entry, looked up): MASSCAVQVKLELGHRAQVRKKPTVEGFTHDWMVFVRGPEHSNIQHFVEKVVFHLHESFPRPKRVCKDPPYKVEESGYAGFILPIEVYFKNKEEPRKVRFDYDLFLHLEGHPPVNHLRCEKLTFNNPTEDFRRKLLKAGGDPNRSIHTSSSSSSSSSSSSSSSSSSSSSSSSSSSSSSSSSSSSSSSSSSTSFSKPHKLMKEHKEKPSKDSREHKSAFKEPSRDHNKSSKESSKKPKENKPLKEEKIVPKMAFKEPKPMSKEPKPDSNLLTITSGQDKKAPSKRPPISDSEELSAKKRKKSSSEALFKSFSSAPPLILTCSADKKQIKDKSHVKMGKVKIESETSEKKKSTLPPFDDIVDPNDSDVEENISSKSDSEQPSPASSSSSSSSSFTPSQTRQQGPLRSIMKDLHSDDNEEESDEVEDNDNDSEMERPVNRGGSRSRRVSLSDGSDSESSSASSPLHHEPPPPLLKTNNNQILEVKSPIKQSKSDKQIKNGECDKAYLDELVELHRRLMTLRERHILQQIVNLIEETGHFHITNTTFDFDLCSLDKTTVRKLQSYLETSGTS
CaV13 FRET inh – Primary screen for inhibitors of IQ motif and Ca2+-dependent inactivation inhibitor domain binding in CACNA1D, Förster resonance energy transfer in living cells, …. HEK cells, CFP/YFP FRET ICDI-IQ, plate reader, 10 min; percent FRET-ratio fall versus neutral wells. hit rate 0.098% among 340,000. inhibition, % at 12.3 µM;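 active = mean replicate inhibition of at least 30% and at least 1% of replicates passing that level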;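 note: 0% = median of the neutral control wells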
DENV2 CPE rescue – inhibitors of DENV2 cytopathic effect; DENV2-infected cells, cytopathic effect rescue, plate reader; CPE inhibition, % at 9.99 µM; hit rate 1.7% among 350,000; in the data active = CPE inhibition above about 20%, passing the limit was not always enough; tested in BHK-21 cells;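 note: 0% = median of neutral control wells and 100% = median of positive control wells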
* = called active by the depositor; ! = not active in a repeat.

What do the screens show for `CN(CC(=O)NC(=O)Nc1ccccc1F)Cc1ccccc1F`?
S100A4 MyoIIA: 0; MLL AF4-AF9 inh: 1; CaV13 FRET inh: -6; DENV2 CPE rescue: 4

Results for C#CCOCCOCCOCCNc1nc(N2CCN(C(=O)[C@H]([C@@H](C)CC)n3cc([C@@H](N)CC(C)C)nn3)CC2)nc(N2CCN(C(=O)[C@H](Cc3ccc(O)cc3)n3cc([C@@H](N)CC(C)C)nn3)CC2)n1 ?
SIRT5 inh: 3; S100A4 MyoIIA: 11; MLL AF4-AF9 inh: 28*; CaV13 FRET inh: -11; DENV2 CPE rescue: 19

What do the screens show for `CCCNC(=O)C[C@H]1CC[C@@H]2[C@H](COc3ccc(NC(=O)c4cccc(F)c4)cc3C(=O)N2C)O1`?
SIRT5 inh: 1; S100A4 MyoIIA: -5; MLL AF4-AF9 inh: -1; DENV2 CPE rescue: -4

How did COc1ccccc1CNC(=O)C[C@@H]1C[C@H]2c3cc(N(C)C)ccc3O[C@H]2[C@@H](CO)O1 do in these assays?
SIRT5 inh: 1; S100A4 MyoIIA: 4; MLL AF4-AF9 inh: 1; DENV2 CPE rescue: 47*

Results for CCOC(=O)c1ccc(S(=O)(=O)NC2CCC(C)CC2)cc1 (configuration not stated) ?
SIRT5 inh: 21*; S100A4 MyoIIA: 17; MLL AF4-AF9 inh: -4; CaV13 FRET inh: -7; DENV2 CPE rescue: -1

What do the screens show for `CCOC1=C2CN(S(=O)(=O)c3ccc(C)cc3)[C@H](c3ccccc3)C[C@H]2[C@H]2C(=O)N(c3ccccc3)C(=O)[C@H]2C1`?
SIRT5 inh: -1; S100A4 MyoIIA: 5; MLL AF4-AF9 inh: -75; CaV13 FRET inh: -6; DENV2 CPE rescue: 49*

What do the screens show for `COc1ccc(NC(=O)N(C)C[C@H]2OCCCC[C@H](C)Oc3ccc(NS(=O)(=O)c4cn(C)cn4)cc3C(=O)N([C@H](C)CO)C[C@@H]2C)cc1`?
SIRT5 inh: 0; S100A4 MyoIIA: 3; MLL AF4-AF9 inh: 0; CaV13 FRET inh: -10; DENV2 CPE rescue: 25*!

How did COc1ccc(S(=O)(=O)Nc2ccc3c(c2)C(=O)N([C@@H](C)CO)C[C@@H](C)[C@H](CN(C)C(=O)Nc2ccc(F)cc2)OCCCC[C@@H](C)O3)cc1 do in these assays?
SIRT5 inh: 8; S100A4 MyoIIA: -19; MLL AF4-AF9 inh: 0; DENV2 CPE rescue: 4

What do the screens show for `CCN(C[C@H]1N[C@@](Cc2ccccc2)(C(=O)OC)[C@H]2C(=O)N(C)C(=O)[C@@H]12)S(=O)(=O)c1ccc(OC(F)(F)F)cc1`?
SIRT5 inh: 6; S100A4 MyoIIA: 2; MLL AF4-AF9 inh: -1; CaV13 FRET inh: -4; DENV2 CPE rescue: 84*

Results for O=C1CN(C(=O)CSc2nc(-c3ccc(Cl)cc3)cs2)c2ccccc2N1 ?
SIRT5 inh: 15*; S100A4 MyoIIA: 1; MLL AF4-AF9 inh: 3; CaV13 FRET inh: 10; DENV2 CPE rescue: -3

Results for CC(/C=N/N1CCN(c2ccccc2)CC1)=C\c1ccccc1 ?
SIRT5 inh: -3; S100A4 MyoIIA: 0; MLL AF4-AF9 inh: 2; CaV13 FRET inh: -7; DENV2 CPE rescue: 1

What do the screens show for `COc1ccc(CNC(=O)C[C@H]2C[C@@H]3c4cc(NS(=O)(=O)c5ccc(F)cc5)ccc4O[C@@H]3[C@@H](CO)O2)cc1`?
SIRT5 inh: 5; S100A4 MyoIIA: 23; MLL AF4-AF9 inh: -1; DENV2 CPE rescue: -4

Results for Cc1noc(C)c1S(=O)(=O)Nc1ccc2c(c1)C(=O)N([C@H](C)CO)C[C@@H](C)[C@@H](CN(C)Cc1ccc(C(=O)O)cc1)OCCCC[C@@H](C)O2 ?
SIRT5 inh: -12; S100A4 MyoIIA: -1; MLL AF4-AF9 inh: -10; DENV2 CPE rescue: 38*

What do the screens show for `Cc1ccc(Cl)cc1NC(=O)CSc1sc2c(O)cc(=O)[nH]c2c1C#N`?
SIRT5 inh: 4; S100A4 MyoIIA: -7; MLL AF4-AF9 inh: 3; CaV13 FRET inh: -4; DENV2 CPE rescue: 15

Results for O=C(NCc1cccnc1)C1CC(c2ccccc2Cl)=NO1 (configuration not stated) ?
SIRT5 inh: -1; S100A4 MyoIIA: 2; MLL AF4-AF9 inh: -1; CaV13 FRET inh: 4; DENV2 CPE rescue: 15

How did CC(C)(C)c1ccc(C(=O)NNc2cc(N3CCCCC3)nc(N3CCCCC3)n2)cc1 do in these assays?
CaV13 FRET inh: -8

How did Cc1cc(N)n(-c2ccc(Oc3ccccc3)c(S(=O)(=O)O)c2)n1 do in these assays?
SIRT5 inh: 47*; S100A4 MyoIIA: 0; MLL AF4-AF9 inh: 1; CaV13 FRET inh: -4; DENV2 CPE rescue: -5

Results for Cc1noc(C)c1C(=O)N(C)C[C@@H]1OCc2ccccc2-c2c(n(C)c3ccccc23)C(=O)N([C@H](C)CO)C[C@H]1C ?
SIRT5 inh: 17*; S100A4 MyoIIA: -7; MLL AF4-AF9 inh: 0; CaV13 FRET inh: -10; DENV2 CPE rescue: -5

What do the screens show for `C/C=C/c1ccc([C@@H]2[C@@H](CN(C)C(=O)CN(C)C)N(C(=O)C3CC3)[C@H]2CO)cc1`?
DENV2 CPE rescue: 18

What do the screens show for `C[C@@H]1CN([C@H](C)CO)C(=O)Cc2cc(NC(=O)CCC(F)(F)F)ccc2O[C@H]1CN(C)C(=O)Nc1ccc(F)cc1`?
SIRT5 inh: 3; S100A4 MyoIIA: 3; MLL AF4-AF9 inh: -4; DENV2 CPE rescue: inconclusive

What do the screens show for `COc1ccc2c3c(n(C)c2c1)[C@H](CO)NCC31CCN(CC2CCCC2)CC1`?
SIRT5 inh: -2; S100A4 MyoIIA: -9; MLL AF4-AF9 inh: 14; DENV2 CPE rescue: -10

How did COCC(=O)N1[C@@H](C#N)[C@H](c2ccc(-c3cccc(F)c3)cc2)[C@@H]1CO do in these assays?
SIRT5 inh: 6; S100A4 MyoIIA: 116*; MLL AF4-AF9 inh: -1; DENV2 CPE rescue: inconclusive

How did C[C@H]1CCCCO[C@@H](CN(C)CC2CCCCC2)[C@@H](C)CN([C@@H](C)CO)C(=O)c2cc(NS(=O)(=O)c3ccccc3)ccc2O1 do in these assays?
SIRT5 inh: 9; S100A4 MyoIIA: -1; MLL AF4-AF9 inh: 7; DENV2 CPE rescue: 1

What do the screens show for `CCC(=O)N1CCCCN2[C@H](C1)[C@H](c1ccc(C#Cc3cccnc3)cc1)[C@@H]2CO`?
SIRT5 inh: 2; S100A4 MyoIIA: -3; MLL AF4-AF9 inh: 2; DENV2 CPE rescue: 28*

How did C#CCOCCOCCOCCNc1nc(N2CCN(C(=O)CCCCCCCCCCNC(=O)[C@H](CO)n3cc(CCCSC)nn3)CC2)nc(N2CCN(C(=O)CCCCCCCCCCNC(=O)[C@H](CO)n3cc(CCCSC)nn3)CC2)n1 do in these assays?
SIRT5 inh: -1; S100A4 MyoIIA: 30; MLL AF4-AF9 inh: -19; CaV13 FRET inh: -7; DENV2 CPE rescue: 121*

How did C[C@H](CO)N1C[C@H](C)[C@@H](CN(C)C(=O)NC2CCCCC2)OCCCC[C@H](C)Oc2ccc(NS(=O)(=O)c3ccccc3)cc2C1=O do in these assays?
SIRT5 inh: -1; S100A4 MyoIIA: 6; MLL AF4-AF9 inh: 0; DENV2 CPE rescue: -6

What do the screens show for `Cc1ccc(-n2c(SCC(=O)N3CCOCC3)nc(O)cc2=O)cc1`?
SIRT5 inh: 2; S100A4 MyoIIA: -1; MLL AF4-AF9 inh: 0; DENV2 CPE rescue: 69*
